An excerpt weighted towards active compounds, which were near 3.2% of everything screened.
NR2E3 ag-1 = agonists of human nuclear receptor NR2E3; Q9Y5X4; GST-NR2E3/biotin-RetCOR TR-FRET, 1536-well; inhibition of corepressor binding, % at 4.78 µM; 0.12% of 320,000 active;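 active means percent inhibition above the cutoff of mean plus 3 SD of all tested compounds, set per screening campaign, cut at about 20% in these data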;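 further: 0% = DMSO wells and 100% = biotin wells as full block of FRET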
Target sequence (Q9Y5X4 whole entry, looked up): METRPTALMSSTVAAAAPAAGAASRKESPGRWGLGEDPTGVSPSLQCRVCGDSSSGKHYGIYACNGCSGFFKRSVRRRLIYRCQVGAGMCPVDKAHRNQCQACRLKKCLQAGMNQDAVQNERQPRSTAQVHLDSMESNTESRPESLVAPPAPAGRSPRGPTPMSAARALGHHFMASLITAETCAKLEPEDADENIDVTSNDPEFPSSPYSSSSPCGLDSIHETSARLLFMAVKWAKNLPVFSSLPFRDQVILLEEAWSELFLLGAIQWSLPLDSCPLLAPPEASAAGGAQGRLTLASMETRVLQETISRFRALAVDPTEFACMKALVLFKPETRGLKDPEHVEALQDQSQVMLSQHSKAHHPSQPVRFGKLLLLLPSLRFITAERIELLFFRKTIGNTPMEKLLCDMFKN
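Material – GST-tagged NR2E3 plus biotinylated RetCOR corepressor · Quantity – NR2E3 fusion 1.35 nM · Times – 5 h incubation at 4 °C · Medium – pH 7.5 Tris-based buffer · Technique – TR-FRET, Eu(K)-anti-GST donor, streptavidin-D2 acceptor, ex 340, em 617/671 nm · Benchmarks – high control biotin, low control 0.6% DMSO · Format – 1536-well plates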
DAX1 inh-1 = inhibits human nuclear receptor DAX1; HEK293 Gal4-DAX1 luciferase reporter, luminescence; inhibition, % at 6.75 µM; 0.99% of 340,000 active; AID 504766;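 active means inhibition above the mean over all tested compounds plus 3 SD, cut at about 4.2% in these data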;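 further: 0% = DAX1-transfected cells with DMSO and 100% = empty-vector control cells with DMSO; inhibition shows as a rise in luminescence from relieved DAX1 repression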
Target sequence (P51843 207-470 limits assumed): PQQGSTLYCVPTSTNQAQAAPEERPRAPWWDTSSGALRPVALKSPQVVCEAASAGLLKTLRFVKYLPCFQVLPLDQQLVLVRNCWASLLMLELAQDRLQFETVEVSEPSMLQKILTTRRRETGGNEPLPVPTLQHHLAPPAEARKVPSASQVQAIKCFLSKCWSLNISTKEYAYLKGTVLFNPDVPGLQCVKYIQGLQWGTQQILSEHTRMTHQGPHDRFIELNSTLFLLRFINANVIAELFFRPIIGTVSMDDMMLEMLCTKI
GASC-1 inh = inhibitors of human GASC-1 (JMJD2C) demethylase | GST-JMJD2C(1-420) H3K9me3 demethylation, DELFIA europium | 0.069% of 330,000 active | AID 2099 | inhibition, % at 2.35 µM | Q9H3R0;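 active means more than half of a compound's replicate wells show inhibition beyond 50%, single wells judged on their own value; inconclusive means some, but no more than half, of replicates pass 50% inhibition; inactive means no replicate passes 50% inhibition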;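 further: signal counts dimethyl H3K9 product captured on neutravidin plate; 0% = median of DMSO wells and 100% = 0.3 times that DMSO median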
DAX1 inh-2 = blocks DAX1 repression of SF-1 activated StAR promoter; HEK293T StAR-luciferase reporter, SF-1/DAX-1 repression relief; inhibition, % at 6.8 µM; 1.1% of 370,000 active;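 active means inhibition above the mean over all tested compounds plus 3 SD, cut at about 3.6% in these data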;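 further: 0% = DAX-1 cells with DMSO and 100% = cells lacking DAX-1 with DMSO; higher inhibition means more luminescence from relief of DAX-1 repression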
NR2E3 ag-2 = agonists of human NR2E3 nuclear receptor. CHO-S Gal4-NCOR/VP16-NR2E3 two-hybrid, luciferase. Q9Y5X4. inhibition of corepressor binding, % at 3.98 µM. 0.35% of 360,000 active. AID 602229;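 active means inhibition above the mean of all tested compounds plus 3 SD, cut at about 70% in these data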;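 further: 0% = DMSO with NR2E3 transfected cells and 100% = cells lacking NR2E3 construct; higher means lower luciferase signal from less NR2E3 corepressor binding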
SMARCA2 activ = activators of SMARCA2 function | MG213 cells, MMTV-luciferase reporter, dexamethasone, overnight | activation, % at 9.1 µM | 1% of 370,000 active | AID 652017; in the data active means activation above about 7.8%;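 further: 0% = vehicle wells and 100% = reference activator wells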
DAX1 conf = confirmation of human DAX1 (NR0B1) inhibitors. shares compounds with DAX1 inh-2. HEK293T StAR-promoter luciferase reporter, SF-1/DAX-1 repression. inhibition, % at 6.8 µM. 87% of 2,400 active;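 active means inhibition above the average of every tested compound plus 3 SD, cut at about 3.8% in these data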;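 further: 0% = DAX-1 cells with DMSO and 100% = no DAX-1 control cells with DMSO; active compounds raise luminescence by relieving repression of the StAR reporter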
SF1 mutant ctr = nonselective inhibitor or artifact in SF-1 mutant DAX1 counter-screen; shares compounds with DAX1 inh-2; HEK293 StAR-luciferase, SF-1 AF2 mutant, luminescence; inhibition, % at 6.8 µM; 78% of 2,400 active; AID 652136;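 active means inhibition above the mean of all tested compounds plus 3 SD, cut at about 3% in these data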;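 further: 0% = DAX-1 transfected cells with DMSO and 100% = cells without DAX-1 with DMSO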
* = called active by the depositor; ? = inconclusive; . = not tested or not shown.

SMILES	NR2E3 ag-1	DAX1 inh-1	GASC-1 inh	DAX1 inh-2	NR2E3 ag-2	SMARCA2 activ	DAX1 conf	SF1 mutant ctr
CCOC(=O)c1sc(=S)n(Cc2ccccc2)c1C	0	-2	5	0	-11	-3	.	.
COc1cc(C)ccc1OCc1cc(C(=O)N2CCN(C3CCCCC3)CC2)no1	-2	1	16	5.7*	-78	3	5.7*	3.8*
Cc1cc(-c2nc3cc(F)ccc3s2)ccc1N	.	-3	.	7.0*	-126	-2	8.4*	4.5*
CCN(C(=O)[C@@H](C)[C@@H](O)c1ccc(C(C)=O)cc1)c1ccccc1	.	.	.	-1	.	-3	.	.
O=[N+]([O-])c1cccc(COc2ccc(CN3CCCC3)cc2)c1	.	2	.	4.5*	-80	1	11*	6.8*
CC(C)(C)c1ccc(C(=O)Nc2ccccc2Cl)cc1	7	5.0*	1	7.7*	-152	3	16*	6.5*
Clc1ccc(C=Cc2ccccn2)c(Cl)c1	.	2	.	7.9*	-84	2	12*	6.8*
Cc1ccc(/C=N/N2CCN(Cc3ccccc3)CC2)cc1	1	0	0	-1	-13	1	.	.
O=[N+]([O-])c1ccc(NC(=S)NCc2ccncc2)cc1	0	-1	-18	-2	-16	-7	.	.
CC1=C(C(=O)OCc2ccccc2)C(c2ccsc2)NC(=O)N1C (stereo not given)	4	-1	15	-1	21	-6	.	.
CC(NCc1ccco1)C(=O)N1CCN(Cc2ccccc2F)CC1 (stereo not given)	.	.	.	1	.	-4	.	.
O=C(c1ccc(-c2ccccc2Cl)o1)N1CCC1	.	1	.	5.1*	-108	5	5.7*	4.3*
COc1ccc(Cn2ccc3ccc(-c4ccc5ccn(Cc6ccc(OC)cc6)c5c4)cc32)cc1	.	.	.	-1	.	-2	.	.
c1ccc2c(c1)CC/C2=N/Nc1nc2ccccc2[nH]1	0	2	0	7.3*	-108	6	11*	11*
C=CCn1c(COc2ccccc2)nnc1SCC(=O)Nc1ccc(S(=O)(=O)Nc2cc(C)nc(C)n2)cc1	.	.	.	0	.	-2	.	.
OC[C@H]1O[C@@H](c2nc(-c3ccc(Br)cc3)no2)C[C@@H]1O	.	.	.	4.8*	-48	2	6.0*	4.9*
O=S1(=O)c2ccc(Br)cc2OC[C@@H](Cc2ccccc2)N1Cc1cn(Cc2ccc(F)cc2)nn1	.	.	.	-1	.	-1	.	.
CC(=O)N(C)c1ccc(N=Nc2c(C)[nH]n(C(N)=S)c2=O)cc1	-3	4	1	4.8*	-129	6	12*	5.3*
Cc1cccc(CN2CCCC(C(=O)Nc3ccc(-c4cscn4)cc3)C2)c1 (stereo not given)	.	0	-2	4.6*	-31	-2	3	-1
C/C(=N\NC(=O)c1nn(C)c(C)c1Br)c1cccc(NC(=O)c2ccoc2C)c1	-2	3	2	5.0*	-109	6	1	1
Cc1ccc(S(=O)(=O)N(Cc2ccccc2F)C(=O)N2CCN(C)CC2)cc1	-2	1	7	5.0*	-15	-4	2	1
COC1=C[C@H](C(=O)N[C@H]2CCCC[C@@H]2NC(C)=O)[C@@]2(C)Cc3ccccc3[C@H]2CC1=O	.	.	.	-1	.	-1	.	.
O=C(c1cc(-c2ccccc2)on1)N1CCCC1	0	0	1	6.1*	-101	4	11*	4.5*
CCN(CC)C(=O)CC[C@@H]1CC[C@]2(CCCN(Cc3ccc(Br)cc3)C2)O1	.	.	.	0	.	-1	.	.
CC1CCN(C(=O)c2ccc(-c3ccccc3Cl)o2)CC1	-1	2	5	17*	-112	4	14*	8.6*
SMILES	NR2E3 ag-1	DAX1 inh-1	GASC-1 inh	DAX1 inh-2	NR2E3 ag-2	SMARCA2 activ	DAX1 conf	SF1 mutant ctr
Cn1cccc1C(=O)OCc1csc(-c2ccccc2)n1	4	2	7	5.3*	-190	5	14*	8.0*
O=C(Nc1cccc(C(F)(F)F)c1)c1cccc2c(-c3cccnc3)coc12	.	.	.	.	-59	.	.	.
CN(CCO)c1cccc2c1S(=O)(=O)N(Cc1cn(Cc3ccc(F)cc3)nn1)Cc1ccccc1O2	.	.	.	-1	.	-1	.	.
C=CCN1[C@H](C)COc2cccc(N3CCSCC3)c2S1(=O)=O	.	.	.	-1	.	-2	.	.
Cc1ccc(-c2onc3ccc(C4OCCO4)cc23)cc1	2	-3	12	5.3*	-164	6	1	-6
Cc1ccc(-c2nnc3n2N=C(c2ccc4ccccc4c2)CS3)cc1	.	.	.	-3	.	-4	.	.
COc1ccc([C@H]2Cc3cc(O)cc(O)c3C(=O)O2)cc1O	.	4	4	5.2*	-163	5	20*	13*
COc1ccc(C(=O)OCC(=O)c2cc(OC)ccc2OC)c(OC)c1	3	0	-3	-1	-6	0	.	.
O=C(Nc1ccccn1)c1ccc2c(c1)OCO2	2	0	-3	6.1*	-134	3	6.8*	3.4*
Cc1cc(NC(=O)c2ccc3nccnc3c2)ccc1Br	.	2	.	5.6*	-138	2	7.6*	4.7*
COc1ccc(C2=NN3C(C2)c2ccccc2OC32C(=O)N(C)c3ccccc32)cc1 (stereo not given)	1	3	-11	6.6*	-207	5	4.0*	4.8*
Cc1onc(-c2ccc(Cl)cc2)c1-c1ccn(S(=O)(=O)c2ccccc2)n1	.	.	.	-1	.	-6	.	.
C[C@H](CO)N1C[C@H](C)[C@@H](CN(C)C(=O)Nc2ccccc2)Oc2ccc(NS(=O)(=O)c3ccccc3)cc2C1=O	.	0	4	0	-20	-1	.	.
Cn1cnc2cc(NC(=O)c3ccc(Cl)cc3)ccc21	-2	1	6	6.6*	-71	5	14*	6.4*
c1ccc2c(-c3nc(-c4ccncc4)no3)cccc2c1	1	1	?	0	-106	3	.	.
Cc1ccc(NC(=O)c2sccc2C)nc1	2	2	7	9.7*	-160	2	9.2*	7.2*
COc1ccc(-c2csc(C(O)c3ccc(F)cc3)n2)cc1 (stereo not given)	.	.	.	2	-70	0	.	.
O=C(Nc1ccc(F)cc1)N[C@@H]1C[C@@H]2O[C@H](CO)CC[C@@H]2O[C@@H]1CCc1ccc(C2=CCCC2)cc1	.	.	.	-1	.	-3	.	.
